Results reported in ChEMBL document CHEMBL1152203, “New jasmonate analogues as potential anti-inflammatory agents” (Bioorg Med Chem, 2008).
Calls of active or inactive are those of the source. No cut-off for these calls is given here.

Tests used:
RAW264.7 [1] = experiment: Antiinflammatory activity in LPS-stimulated mouse RAW264.7 cells assessed as inhibition of NO production at 25 uM after 24 hrs by Griess reagent method; assay type: functional, cell-based
Procedure, shortened: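 Test samples at 12.5 and 25.0 µM with LPS (1 µg/mL) on RAW264.7 cells (1.5 × 10^5 cells/mL) for 24 h. NO read by Griess method, IL-6 and TNF-α by ELISA. Means ± SD of triplicate experiments.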

RAW264.7 [2] = experiment: Antiinflammatory activity in LPS-stimulated mouse RAW264.7 cells assessed as inhibition of IL6 production at after 24 hrs by ELISA; assay type: functional, cell-based
Procedure, shortened: (§1)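 RAW264.7 cells at 1.5 × 10^5 cells/mL, pre-incubated 18 h in 24-well plates, then stimulated with LPS (1 µg/mL) alone or with test samples for 24 h. Samples dissolved in EtOH diluted with DMEM, solvent ≤0.1% final. NO in supernatant by Griess reagent (10 min, room temperature, light protected, absorbance 540 nm); IL-6 and TNF-α by ELISA. Mean ± SD.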

RAW264.7 [3] = experiment: Antiinflammatory activity in LPS-stimulated mouse RAW264.7 cells assessed as inhibition of NO production at 30 uM after 24 hrs by Griess reagent method; assay type: functional, cell-based
Procedure, shortened: (§2)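 Samples and prostaglandin references tested at 10 and 30 µM alongside LPS (1 µg/mL) in RAW264.7 cells (1.5 × 10^5 cells/mL), 24 h; NO by Griess reagent. Triplicate experiments, means ± SD.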

RAW264.7 [4] = experiment: Antiinflammatory activity in LPS-stimulated mouse RAW264.7 cells assessed as inhibition of NO production at 10 uM after 24 hrs by Griess reagent method; assay type: functional, cell-based; procedure, shortened: as §2
RAW264.7 [5] = experiment: Antiinflammatory activity in LPS-stimulated mouse RAW264.7 cells assessed as inhibition of NO production after 24 hrs by Griess reagent method; assay type: functional, cell-based; procedure, shortened: as §1
RAW264.7 [6] = experiment: Antiinflammatory activity in LPS-stimulated mouse RAW264.7 cells assessed as inhibition of TNFalpha production after 24 hrs by ELISA; assay type: functional, cell-based; procedure, shortened: as §1
RAW264.7 [7] = experiment: Antiinflammatory activity in LPS-stimulated mouse RAW264.7 cells assessed as inhibition of NO production at 100 uM after 24 hrs by Griess reagent method; assay type: functional, cell-based
Procedure, shortened: (§3)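 Conditions used at 50 and 100 µM: RAW264.7 cells (1.5 × 10^5 cells/mL) stimulated with LPS (1 µg/mL) alone or with samples for 24 h. Supernatant NO measured by Griess reagent, absorbance 540 nm; IL-6 and TNF-α by ELISA. Means ± SD of duplicate experiments; blank and LPS-only controls.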

RAW264.7 [8] = experiment: Cytotoxicity against LPS-stimulated mouse RAW264.7 cells at 50 uM after 24 hrs by MTT assay; assay type: cell-based; conditions: raw264.7, 24 h
Procedure, shortened: (§4)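 Viability of RAW264.7 cells (1.5 × 10^5 cells/mL) after 24 h exposure to LPS (1 µg/mL) plus test sample, by MTT. MTT added for 4 h, formazan dissolved in DMSO, absorbance 540 nm. Means ± SD of duplicate (50, 100 µM) or triplicate (other concentrations) experiments.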

RAW264.7 [9] = experiment: Antiinflammatory activity in LPS-stimulated mouse RAW264.7 cells assessed as inhibition of IL6 production at 50 uM after 24 hrs by ELISA; assay type: functional, cell-based; procedure, shortened: as §1
RAW264.7 [10] = experiment: Cytotoxicity against LPS-stimulated mouse RAW264.7 cells at 100 uM after 24 hrs by MTT assay; assay type: cell-based; conditions: raw264.7, 24 h; procedure, shortened: as §4
RAW264.7 [11] = experiment: Antiinflammatory activity in LPS-stimulated mouse RAW264.7 cells assessed as inhibition of NO production at 12.5 uM after 24 hrs by Griess reagent method; assay type: functional, cell-based; procedure, shortened: as §1
RAW264.7 [12] = experiment: Antiinflammatory activity in LPS-stimulated mouse RAW264.7 cells assessed as inhibition of TNFalpha production at 50 uM after 24 hrs by ELISA; assay type: functional, cell-based; procedure, shortened: as §3
RAW264.7 [13] = experiment: Antiinflammatory activity in LPS-stimulated mouse RAW264.7 cells assessed as inhibition of NO production at 50 uM after 24 hrs by Griess reagent method; assay type: functional, cell-based; procedure, shortened: as §3
RAW264.7 [14] = experiment: Antiinflammatory activity in LPS-stimulated mouse RAW264.7 cells assessed as inhibition of IL6 production at 12.5 uM after 24 hrs by ELISA; assay type: functional, cell-based; procedure, shortened: as §1
RAW264.7 [15] = experiment: Antiinflammatory activity in LPS-stimulated mouse RAW264.7 cells assessed as inhibition of TNFalpha production at 12.5 uM after 24 hrs by ELISA; assay type: functional, cell-based; procedure, shortened: as §1
RAW264.7 [16] = experiment: Antiinflammatory activity in LPS-stimulated mouse RAW264.7 cells assessed as inhibition of NO production at 3.12 uM after 24 hrs by Griess reagent method; assay type: functional, cell-based
Procedure, shortened: (§5)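 NO series at 3.12, 6.25 and 12.5 µM: RAW264.7 cells (1.5 × 10^5 cells/mL) co-treated with LPS (1 µg/mL) for 24 h; nitrite by Griess reagent. Means ± SD of triplicate experiments.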

RAW264.7 [17] = experiment: Cytotoxicity against LPS-stimulated mouse RAW264.7 cells at 6.25 uM after 24 hrs by MTT assay; assay type: cell-based; conditions: raw264.7, 24 h; procedure, shortened: as §4
RAW264.7 [18] = experiment: Cytotoxicity against LPS-stimulated mouse RAW264.7 cells at 25 uM after 24 hrs by MTT assay; assay type: cell-based; conditions: raw264.7, 24 h; procedure, shortened: as §4
RAW264.7 [19] = experiment: Antiinflammatory activity in LPS-stimulated mouse RAW264.7 cells assessed as inhibition of NO production at 6.25 uM after 24 hrs by Griess reagent method; assay type: functional, cell-based; procedure, shortened: as §5
RAW264.7 [20] = experiment: Cytotoxicity against LPS-stimulated mouse RAW264.7 cells at 10 uM after 24 hrs by MTT assay; assay type: cell-based; conditions: raw264.7, 24 h; procedure, shortened: as §4
RAW264.7 [21] = experiment: Cytotoxicity against LPS-stimulated mouse RAW264.7 cells at 3.12 uM after 24 hrs by MTT assay; assay type: cell-based; conditions: raw264.7, 24 h; procedure, shortened: as §4
RAW264.7 [22] = experiment: Cytotoxicity against LPS-stimulated mouse RAW264.7 cells at 12.5 uM after 24 hrs by MTT assay; assay type: cell-based; conditions: raw264.7, 24 h; procedure, shortened: as §4

Row | SMILES | Activity (RAW264.7 [1]) | Activity (RAW264.7 [2]) | Activity (RAW264.7 [5]) | Activity (RAW264.7 [6]) | Activity (RAW264.7 [11]) | Activity (RAW264.7 [14]) | Activity (RAW264.7 [15]) | further results
1 | CC/C=C\CC1C(=O)C(Cl)=CC1CC(=O)OC (configuration not stated) | Active | Dose-dependent effect | Dose-dependent effect | Dose-dependent effect |  |  |  | Activity (RAW264.7 [3]): Active; Activity (RAW264.7 [4]): Active
2 | CCCCCC1C(=O)C(Cl)=CC1CC(=O)OC (configuration not stated) | Active | Dose-dependent effect | Dose-dependent effect | Dose-dependent effect |  |  |  | Activity (RAW264.7 [3]): Active; Activity (RAW264.7 [4]): Active
3 | CC/C=C\CC1C(=O)C=CC1CC(=O)OC (configuration not stated) | Active | Dose-dependent effect | Dose-dependent effect | Dose-dependent effect | Active | Active | Active | Activity (RAW264.7 [7]): Active; Activity (RAW264.7 [8]): Toxic; Activity (RAW264.7 [9]): Active; Activity (RAW264.7 [10]): Toxic; Activity (RAW264.7 [12]): Active; Activity (RAW264.7 [13]): Active
4 | CCCCCC1C(=O)C(I)=CC1CC(=O)OC (configuration not stated) |  | Dose-dependent effect | Dose-dependent effect | Dose-dependent effect |  |  |  | 
5 | CCCCCC1C(=O)C=CC1CC(=O)OC (configuration not stated) |  | Dose-dependent effect | Dose-dependent effect | Dose-dependent effect |  |  |  | 
6 | CC/C=C\CC1C(=O)C(C(=O)OC)=CC1CC(=O)OC (configuration not stated) |  |  |  |  |  |  |  | Activity (RAW264.7 [7]): Active; Activity (RAW264.7 [8]): Toxic; Activity (RAW264.7 [9]): Active; Activity (RAW264.7 [10]): Toxic; Activity (RAW264.7 [12]): Active; Activity (RAW264.7 [13]): Active
7 | CCCCCC1C(=O)C(Cl)=CC1CC(=O)O (configuration not stated) | Active | Dose-dependent effect | Dose-dependent effect | Dose-dependent effect | Active | Active | Active | 
8 | CC/C=C\CC1C(=O)CCC1CC(=O)OC (configuration not stated) [METHYL JASMONATE] |  |  |  |  |  |  |  | Activity (RAW264.7 [7]): Active; Activity (RAW264.7 [8]): Toxic; Activity (RAW264.7 [9]): Active; Activity (RAW264.7 [10]): Toxic; Activity (RAW264.7 [12]): Active; Activity (RAW264.7 [13]): Active
9 | CCCCCC1C(=O)C=CC1CC(=O)NCCO (configuration not stated) | Active | Dose-dependent effect | Dose-dependent effect | Dose-dependent effect | Active | Active | Active | 
10 | CCCCCC1C(=O)C(Br)=CC1CC(=O)OC (configuration not stated) |  | Dose-dependent effect | Dose-dependent effect | Dose-dependent effect |  |  |  | Activity (RAW264.7 [3]): Active; Activity (RAW264.7 [4]): Active; Activity (RAW264.7 [16]): Active; Activity (RAW264.7 [17]): Non-toxic; Activity (RAW264.7 [18]): Toxic; Activity (RAW264.7 [19]): Active; Activity (RAW264.7 [20]): Toxic; Activity (RAW264.7 [21]): Non-toxic; Activity (RAW264.7 [22]): Toxic
11 | CC/C=C\CC1C(=O)C(I)=CC1CC(=O)OC (configuration not stated) |  | Dose-dependent effect | Dose-dependent effect | Dose-dependent effect |  |  |  | 
12 | CC/C=C\CC1C(=O)C=CC1CC(=O)NCCO (configuration not stated) | Active | Dose-dependent effect | Dose-dependent effect | Dose-dependent effect | Active | Active | Active | 
13 | CC/C=C\CC1C(=O)C=CC1CC(=O)NC(C)C (configuration not stated) | Active | Dose-dependent effect | Dose-dependent effect | Dose-dependent effect | Active | Active | Active | 
14 | CC/C=C\CC1C(=O)C=CC1CC(=O)O (configuration not stated) | Active | Dose-dependent effect | Dose-dependent effect | Dose-dependent effect | Active | Active | Active | 
15 | CC/C=C\CC1C(=O)C(Br)=CC1CC(=O)OC (configuration not stated) |  | Dose-dependent effect | Dose-dependent effect | Dose-dependent effect |  |  |  | Activity (RAW264.7 [3]): Active; Activity (RAW264.7 [4]): Active; Activity (RAW264.7 [16]): Active; Activity (RAW264.7 [17]): Non-toxic; Activity (RAW264.7 [18]): Toxic; Activity (RAW264.7 [19]): Active; Activity (RAW264.7 [20]): Toxic; Activity (RAW264.7 [21]): Non-toxic; Activity (RAW264.7 [22]): Toxic
16 | CC/C=C\CC1C(=O)C(Cl)=CC1CC(=O)O (configuration not stated) | Active | Dose-dependent effect | Dose-dependent effect | Dose-dependent effect | Active | Active | Active | 
17 | CCCCCC1C(=O)C=CC1CC(=O)NC(C)C (configuration not stated) | Active | Dose-dependent effect | Dose-dependent effect | Dose-dependent effect | Active | Active | Active | 
18 | CC/C=C\CC1C(=O)C(C#N)=CC1CC(=O)OC (configuration not stated) |  |  |  |  |  |  |  | Activity (RAW264.7 [7]): Active; Activity (RAW264.7 [8]): Toxic; Activity (RAW264.7 [9]): Active; Activity (RAW264.7 [10]): Toxic; Activity (RAW264.7 [12]): Active; Activity (RAW264.7 [13]): Active
19 | CCCCCC1C(=O)C=CC1CC(=O)O (configuration not stated) | Active | Dose-dependent effect | Dose-dependent effect | Dose-dependent effect | Active | Active | Active | 
